NALP3 yeast inh – NALP3 inflammasome inhibitors in reconstituted yeast, primary screen, luminescence, uHTS | Yeast reconstituted NLRP3/ASC/caspase-1, beta-gal luminescence, 24 h | actives 0.39% (n = 330,000) | inhibition, % at 10 µM;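 active = inhibition of 50% or more; inactive = inhibition below 50%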;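 also: plate controls were induced DMSO wells for no effect and uninduced yeast grown without galactose for full effect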
CSC inhib – cancer stem cell viability inhibitors, primary screen, luminescence; cancer stem cell-like cells viability; inhibition, % at 7.5 µM; actives 1.1% (n = 300,000); AID 2717, 2010; in the data active = inhibition above about 75%; tested in HMLE shEcad cells
Mdm2 MdmX PPI – inhibitors of human Mdm2-MdmX association, primary screen, cell-based, luminescence, split luciferase, SaOS-2, uHTS; Protein Mdm4 (Homo sapiens) + E3 ubiquitin-protein ligase Mdm2 (Homo sapiens), …; SaOS-2 split-luciferase Mdm2/MdmX complementation; inhibition, % at 8 µM; actives 3% (n = 330,000);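 active = inhibition of at least 50% at 8 µM in the primary screen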
Target sequence (O15151 whole entry, looked up): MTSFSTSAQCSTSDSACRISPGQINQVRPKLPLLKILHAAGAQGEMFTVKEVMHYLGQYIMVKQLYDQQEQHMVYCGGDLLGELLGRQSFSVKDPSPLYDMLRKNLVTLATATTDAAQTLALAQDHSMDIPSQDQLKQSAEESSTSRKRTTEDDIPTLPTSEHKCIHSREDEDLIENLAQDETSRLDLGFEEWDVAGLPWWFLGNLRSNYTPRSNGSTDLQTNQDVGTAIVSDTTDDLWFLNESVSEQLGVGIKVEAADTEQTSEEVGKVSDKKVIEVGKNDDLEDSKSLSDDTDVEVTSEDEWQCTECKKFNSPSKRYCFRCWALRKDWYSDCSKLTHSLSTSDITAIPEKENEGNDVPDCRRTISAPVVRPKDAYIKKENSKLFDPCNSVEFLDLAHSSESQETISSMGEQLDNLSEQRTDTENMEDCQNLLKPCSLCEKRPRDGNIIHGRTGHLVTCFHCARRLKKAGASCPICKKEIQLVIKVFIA
Target sequence (Q00987 whole entry, looked up): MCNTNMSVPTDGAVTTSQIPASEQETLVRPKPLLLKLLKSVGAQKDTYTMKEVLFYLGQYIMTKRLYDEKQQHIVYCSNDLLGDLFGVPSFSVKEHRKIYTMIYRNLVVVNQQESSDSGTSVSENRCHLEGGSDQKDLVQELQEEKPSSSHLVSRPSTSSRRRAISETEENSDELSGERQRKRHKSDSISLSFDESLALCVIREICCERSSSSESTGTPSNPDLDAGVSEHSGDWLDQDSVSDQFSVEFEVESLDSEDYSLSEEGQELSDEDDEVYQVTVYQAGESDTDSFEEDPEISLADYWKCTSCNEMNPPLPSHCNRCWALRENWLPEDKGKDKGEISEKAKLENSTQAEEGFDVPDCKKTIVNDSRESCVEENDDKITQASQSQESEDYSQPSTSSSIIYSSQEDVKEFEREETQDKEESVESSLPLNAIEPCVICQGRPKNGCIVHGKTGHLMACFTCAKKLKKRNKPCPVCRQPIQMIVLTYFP
Calb FLC – C. albicans growth inhibition with fluconazole, primary screen, CaCi-2 strain, Alamar Blue fluorescence; C. albicans CaCi-2 + fluconazole, 48 h; growth inhibition, % (concentration not given with the values); actives 0.57% (n = 300,000);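 active = growth inhibition above about 58% in most replicates, limit read from the data, passing the limit was not always enough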;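 also: all wells also contain fluconazole at 8 µg/ml as a sub-toxic cotreatment; 0% = median of DMSO wells and 100% = median of geldanamycin control wells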
T cruzi repl – inhibitors of intracellular T. cruzi growth, primary screen, luminescence, NIH3T3 host cells; T. cruzi beta-gal in NIH3T3, 90 h; inhibition, % (no concentration beside the values); actives 1.4% (n = 300,000);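 active = mean inhibition across valid replicates above about 55%, limit read from the data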;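 also: signal also drops with host cell toxicity which is not excluded here; 0% = plate median of DMSO wells and 100% = zero luminescence signal; higher percent means less beta-gal luminescence so fewer parasites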
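Assay system: NIH/3T3 fibroblasts plus reporter T. cruzi. Amount: NIH/3T3 cells, 5,000 per well. Buffer or medium: DMEM, 2% fetal bovine serum. Doses: compound pinned at 50 nL/well, DMSO. Schedule: ≥90 h infection period, 3 h prior cell attachment. Signal: luminescent β-galactosidase signal after 60 min lysis. Read-out: parasite load inhibition, %.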
Beta apoptosis – inhibitors of cytokine-induced beta cell apoptosis, primary screen, luminescence | protection from apoptosis, % (no concentration beside the values) | INS-1E cytokine-induced death, ATP luminescence, 48 h; percent of positive-control rescue, neutral wells zero | actives 0.8% (n = 300,000);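 active = Every replicate reaches about 75%, or at least half do and their mean reaches it too, limit read from the data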;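 also: 0% = cytokine-treated negative control wells and 100% = positive control rescue; higher means more ATP so stronger rescue from cytokine killing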
The depositor's hits bear a star; ? = inconclusive; · = no result shown. Most compounds without a hit are left out; they make up all but 5.3% or so of the library.

SMILES | NALP3 yeast inh | CSC inhib | Mdm2 MdmX PPI | Calb FLC | T cruzi repl | Beta apoptosis
CC(C)c1nc(Cl)c(C#N)c2c1CSC(C)(C)C2 | -27 | 66 | -6 | -4 | -2 | -9
CCc1nnc(N/N=C/c2ccc(N3CCC(C)CC3)c([N+](=O)[O-])c2)n1N | 22 | 0 | 30 | 18 | 21 | -3
CC(=O)C1=C(C)NC(=O)NC1/C=C/c1ccccc1 (configuration not stated) | -3 | 2 | -12 | 8 | -4 | 1
CCc1ccc(OC)c(S(=O)(=O)Nc2ccc(Cc3ccncc3)cc2)c1 | 16 | 23 | 22 | 3 | 26 | 101*
CCOc1ccccc1C(=O)N/N=C/c1ccoc1 | 10 | -10 | 11 | 104* | · | -6
Cc1nn(C)cc1CN1CCCC(C(=O)c2ccc(-c3ccccc3)cc2)C1 (configuration not stated) | 29 | 17 | 17 | -21 | 62* | 10
COc1ccc(C(=O)/C=C/c2ccc(N3CCCCC3)c([N+](=O)[O-])c2)c(OC)c1 | · | 97* | · | 2 | 4 | -3
COc1ccc(-c2cc(C(=O)Nc3ccc(C)c(N)c3)c3ccccc3n2)cc1 | 16 | 37 | -6 | -16 | 3 | 3
O=C(Oc1cc2oc(=O)cc(-c3ccccc3)c2cc1Cl)C1CCCCC1 | -1 | -2 | 40 | 77* | -8 | 1
O=C(CS(=O)(=O)c1ccccc1)Nc1ccc(N2CCOCC2)cc1 | 18 | 3 | 6 | 0 | -18 | -4
NS(=O)(=O)c1ccc(CCNC(=O)CN2CCN(Cc3cccc(C(F)(F)F)c3)CC2)cc1 | 0 | -6 | -12 | 6 | 10 | -2
CC1(C)CC2CC(C)(CN2C(=O)c2cc(-c3ccc(O)cc3)on2)C1 (configuration not stated) | 12 | 87* | 18 | 10 | 17 | 5
C#CCOCCOCCOCCNc1nc(N2CCN(C(=O)CCCCCCCCCCNC(=O)Cn3cc(C[C@@H](C)O)nn3)CC2)nc(N2CCN(C(=O)CCCCCCCCCCNC(=O)Cn3cc(C[C@@H](C)O)nn3)CC2)n1 | 11 | 63 | 16 | · | · | 22
Cn1nnnc1SC1CC(=O)N(c2ccccc2)C1=O (configuration not stated) | 8 | -8 | 5 | -22 | 66* | 1
Cc1ccc(NC(=O)/C=C/c2ccc3c(c2)OCO3)nc1 | 21 | 110* | -241 | -2 | -9 | -5
O=[N+]([O-])c1ccc(-n2cnc3ccccc32)c([N+](=O)[O-])c1 | 20 | -6 | 25 | -2 | 71* | 118*
CCCOc1ccc(CCC(=O)N/N=C/c2ccc([N+](=O)[O-])o2)cc1 | 35 | -5 | -9 | 1 | 52 | 12
O=C(CN1C(=O)/C(=C/c2ccccc2)SC1=S)NNC(=O)c1ccccc1O | 16 | -10 | 7 | 84* | -2 | 5
N#Cc1cc(S(=O)(=O)c2ccc(Cl)cc2)c(N)[nH]c1=O | 13 | -16 | 12 | -12 | -46 | -1
COc1ccc(Cl)cc1NC(=S)N(Cc1cccnc1)Cc1ccco1 | 10 | 13 | 1 | 9 | 66* | -6
O=C(Nc1nccs1)C1CCN(S(=O)(=O)c2cnc[nH]2)CC1 | 14 | 9 | 2 | -1 | 6 | -2
O=C(Nc1ccc(C(F)(F)F)cc1)C1CCN(S(=O)(=O)c2ccc(N3CCCC3=O)cc2)CC1 | 3 | 5 | 35 | 5 | 15 | 101*
N#Cc1c(NC(=S)NC(=O)c2ccccc2)sc2c1CCN(CCc1ccccc1)C2 | 21 | 29 | -6 | -15 | 71* | 16
Cc1ccccc1C(=O)OC1CCN(C)CC1 | 1 | 12 | 7 | -6 | 59* | -2
CCOC(=O)c1c(NC(=O)CSc2nnc(-c3cccc(C)c3)n2CC)sc(C(C)=O)c1C | 5 | 40 | 36 | 16 | 21 | -4
SMILES | NALP3 yeast inh | CSC inhib | Mdm2 MdmX PPI | Calb FLC | T cruzi repl | Beta apoptosis
OCCN1CCN(CCSc2ccccc2)CC1 | 6 | 24 | 4 | -6 | 14 | 0
COC(=O)c1ccccc1NCc1cc(=O)oc2cc(O)c(O)cc12 | 30 | 92* | 36 | -14 | -15 | 1
CCOC(=O)NC(=O)CSc1ccc2ccccc2n1 | 24 | · | -19 | 11 | -7 | -4
Cc1ccc(OCC(=O)NCCNC(=O)c2ccco2)cc1 | -8 | · | -9 | 13 | -6 | -1
Cc1nn(S(=O)(=O)c2ccc([N+](=O)[O-])cc2)c(C)c1Sc1ccccc1 | -2 | 4 | 23 | 1 | 64* | 3
C/C(=N/NC(N)=S)c1ccc(Br)s1 | 25 | -8 | 2 | -4 | 61* | 1
CCC1=Nc2cc(C(=O)NCCCOC)ccc2Sc2ccccc21 | 6 | 56 | 48 | -5 | 56* | -7
OC(CN1C2=NCCCN2c2ccccc21)c1ccc2c(c1)OCO2 (configuration not stated) | 7 | -1 | -26 | -3 | 1 | -2
Cc1cc[n+](C(C)C(=O)c2ccc(-c3ccccc3)cc2)cc1 (configuration not stated) | 30 | 4 | 32 | -18 | 73* | 99*
COc1ccc(NC(=O)CSc2nc3ccccc3c(=O)[nH]2)cc1S(N)(=O)=O | 9 | -13 | 3 | · | · | 0
COc1ccc(OC)cc1 | 19 | · | 10 | · | · | ·
CC(=O)n1c2c(c3ccccc31)OC(N)=C(C#N)C2c1cccc(Cl)c1Cl (configuration not stated) | 9 | 76* | 37 | 11 | -5 | 15
CC1=NN(c2nc(-c3ccc(F)cc3)cs2)C(=O)C1 | 10 | 86* | -13 | 28 | 7 | -9
CCc1cccc2c(C(=O)COC(=O)C3=NNC(=O)CC3)c[nH]c12 | 6 | -15 | 23 | -12 | -2 | 1
O=C(NCCCN1CCOCC1)c1ccc(Sc2ccccc2Cl)c([N+](=O)[O-])c1 | -1 | 52 | 22 | -10 | 12 | 12
Cn1c(O)c(/C=N/Nc2ccccc2)c(=O)n(C)c1=O | 21 | 89* | -4 | ? | -4 | -3
CCOC(=O)c1csc(NC(C)=O)n1 | 18 | -10 | -26 | -12 | 12 | -3
O=C(NCC1CCCO1)C1CCCN(S(=O)(=O)c2ccc(Br)cc2)C1 (configuration not stated) | 1 | -13 | 22 | -6 | -6 | -1
